Reference: ChEMBL document CHEMBL1155785 (Bioorg Med Chem, 2008)
Each block holds one compound with its values, some of them ahead of it. Active and inactive are the calls of the source. The rule behind the calls is not given here.

Experiments:
[1] = molecular target: T1, Receptor-type tyrosine-protein phosphatase F (Homo sapiens, UniProt P10586); test: Inhibition of human recombinant LAR
[2] = molecular target: T2, Tyrosine-protein phosphatase non-receptor type 1 (Homo sapiens, UniProt P18031); test: Inhibition of PTP1B
T2 sequence (P18031 whole entry): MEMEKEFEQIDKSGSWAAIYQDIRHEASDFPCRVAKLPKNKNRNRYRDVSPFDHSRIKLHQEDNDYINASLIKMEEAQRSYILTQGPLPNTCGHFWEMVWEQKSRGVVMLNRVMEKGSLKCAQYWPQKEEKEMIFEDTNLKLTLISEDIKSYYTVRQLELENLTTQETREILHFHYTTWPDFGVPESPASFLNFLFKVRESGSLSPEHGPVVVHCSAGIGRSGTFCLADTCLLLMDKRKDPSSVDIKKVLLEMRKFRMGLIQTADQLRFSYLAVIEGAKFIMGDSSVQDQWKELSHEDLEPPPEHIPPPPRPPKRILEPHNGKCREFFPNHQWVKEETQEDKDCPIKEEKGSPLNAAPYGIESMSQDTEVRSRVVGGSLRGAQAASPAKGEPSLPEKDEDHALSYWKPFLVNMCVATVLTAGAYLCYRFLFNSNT

[3] = molecular target: T1, Receptor-type tyrosine-protein phosphatase F; test: Inhibition of LAR
Outline: (§1)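 Recombinant LAR (300 nM) was preincubated 10 min with inhibitor in DMSO in pH 8.0 buffer (50 mM Tris, 50 mM NaCl, 2 mM EDTA, 2 mM DTT). Reaction was started with pH 6.0 MES substrate buffer holding 2 mM pNPP, at room temperature. pNP release was read continuously at 405 nm, using the initial linear rate. IC50 came from a Hill-equation nonlinear fit, mean ± SD of three replicates.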

[4] = molecular target: T3, Receptor-type tyrosine-protein phosphatase C (Homo sapiens, UniProt P08575); test: Inhibition of CD45
T3 sequence (P08575 whole entry): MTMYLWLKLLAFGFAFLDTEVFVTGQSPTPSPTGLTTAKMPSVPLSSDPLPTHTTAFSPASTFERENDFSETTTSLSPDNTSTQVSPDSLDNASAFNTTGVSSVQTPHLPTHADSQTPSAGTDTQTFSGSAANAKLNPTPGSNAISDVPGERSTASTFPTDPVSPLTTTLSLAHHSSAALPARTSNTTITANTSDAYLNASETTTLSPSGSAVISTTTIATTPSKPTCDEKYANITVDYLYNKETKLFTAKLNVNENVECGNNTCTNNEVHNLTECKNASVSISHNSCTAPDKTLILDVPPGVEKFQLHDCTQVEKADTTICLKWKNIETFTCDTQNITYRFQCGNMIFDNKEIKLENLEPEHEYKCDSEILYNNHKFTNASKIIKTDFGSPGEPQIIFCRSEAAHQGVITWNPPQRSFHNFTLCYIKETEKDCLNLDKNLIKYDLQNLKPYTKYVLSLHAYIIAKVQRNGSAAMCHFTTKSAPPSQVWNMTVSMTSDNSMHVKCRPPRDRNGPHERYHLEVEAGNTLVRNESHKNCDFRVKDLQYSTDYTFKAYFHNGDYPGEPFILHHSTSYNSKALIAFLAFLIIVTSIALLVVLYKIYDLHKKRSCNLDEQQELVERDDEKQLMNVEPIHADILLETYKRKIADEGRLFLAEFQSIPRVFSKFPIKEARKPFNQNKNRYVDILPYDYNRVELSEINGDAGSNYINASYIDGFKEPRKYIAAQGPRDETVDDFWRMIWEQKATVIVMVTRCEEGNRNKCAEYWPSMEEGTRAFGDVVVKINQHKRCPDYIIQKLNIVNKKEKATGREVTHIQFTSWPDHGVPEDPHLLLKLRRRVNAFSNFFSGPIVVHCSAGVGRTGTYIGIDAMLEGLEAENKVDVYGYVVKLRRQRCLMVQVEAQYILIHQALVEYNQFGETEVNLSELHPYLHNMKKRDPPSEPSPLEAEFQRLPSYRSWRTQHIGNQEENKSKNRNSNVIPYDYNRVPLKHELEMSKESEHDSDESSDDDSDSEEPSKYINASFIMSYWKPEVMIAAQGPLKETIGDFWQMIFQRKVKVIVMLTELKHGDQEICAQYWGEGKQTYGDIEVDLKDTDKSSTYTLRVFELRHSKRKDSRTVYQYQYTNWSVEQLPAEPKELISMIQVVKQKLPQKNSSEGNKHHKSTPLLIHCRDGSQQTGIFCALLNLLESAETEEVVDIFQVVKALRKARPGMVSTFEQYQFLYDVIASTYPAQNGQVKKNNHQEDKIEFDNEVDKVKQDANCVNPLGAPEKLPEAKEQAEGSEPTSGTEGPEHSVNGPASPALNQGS

[5] = molecular target: T1, Receptor-type tyrosine-protein phosphatase F; test: Inhibition of human recombinant LAR at 20 ug/mL
Outline: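 Single-concentration test at 20 µg/mL. Recombinant LAR (300 nM) was preincubated 10 min with compound at pH 8.0 (Tris/NaCl/EDTA/DTT). Hydrolysis of 2 mM pNPP (stock in substrate buffer) was then followed at pH 6.0 MES buffer, room temperature. Initial rate was taken at 405 nm and expressed as % inhibition.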

[6] = molecular target: T1, Receptor-type tyrosine-protein phosphatase F; test: Inhibition of human recombinant LAR upto 100 uM; details: in the assay text read “at 20 ug/mL” for “upto 100 uM”; outline: as §1
[7] = molecular target: T4, Tyrosine-protein phosphatase non-receptor type 2 (Homo sapiens, UniProt P17706); test: Inhibition of TCPTP
T4 sequence (P17706 whole entry): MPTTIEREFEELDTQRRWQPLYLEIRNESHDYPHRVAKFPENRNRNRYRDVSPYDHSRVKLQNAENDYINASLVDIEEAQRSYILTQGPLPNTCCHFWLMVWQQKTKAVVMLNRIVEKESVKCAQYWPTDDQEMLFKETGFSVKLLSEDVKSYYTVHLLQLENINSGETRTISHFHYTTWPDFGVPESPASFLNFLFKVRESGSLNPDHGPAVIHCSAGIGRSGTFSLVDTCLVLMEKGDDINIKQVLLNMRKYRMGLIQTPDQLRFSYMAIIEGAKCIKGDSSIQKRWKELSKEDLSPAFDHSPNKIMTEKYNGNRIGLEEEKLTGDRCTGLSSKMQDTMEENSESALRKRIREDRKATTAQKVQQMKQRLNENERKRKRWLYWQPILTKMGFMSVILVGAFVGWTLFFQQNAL

[8] = Inhibition of Yersinia PTPase; parameters: species or system Yersinia sp.
[9] = molecular target: T1, Receptor-type tyrosine-protein phosphatase F; test: Inhibition of dialyzed human LAR assessed as recovery of enzyme activity at 20 uM after 24 hrs
Outline: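 LAR (1500 nM) was preincubated 10 min at pH 8.0 with 20 µM inhibitor or 2% DMSO, then dialyzed against enzyme buffer. Aliquots were withdrawn at set times up to 24 h and assayed for pNPP phosphatase activity at pH 6.0, read at 405 nm.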

T1 sequence (P10586 whole entry): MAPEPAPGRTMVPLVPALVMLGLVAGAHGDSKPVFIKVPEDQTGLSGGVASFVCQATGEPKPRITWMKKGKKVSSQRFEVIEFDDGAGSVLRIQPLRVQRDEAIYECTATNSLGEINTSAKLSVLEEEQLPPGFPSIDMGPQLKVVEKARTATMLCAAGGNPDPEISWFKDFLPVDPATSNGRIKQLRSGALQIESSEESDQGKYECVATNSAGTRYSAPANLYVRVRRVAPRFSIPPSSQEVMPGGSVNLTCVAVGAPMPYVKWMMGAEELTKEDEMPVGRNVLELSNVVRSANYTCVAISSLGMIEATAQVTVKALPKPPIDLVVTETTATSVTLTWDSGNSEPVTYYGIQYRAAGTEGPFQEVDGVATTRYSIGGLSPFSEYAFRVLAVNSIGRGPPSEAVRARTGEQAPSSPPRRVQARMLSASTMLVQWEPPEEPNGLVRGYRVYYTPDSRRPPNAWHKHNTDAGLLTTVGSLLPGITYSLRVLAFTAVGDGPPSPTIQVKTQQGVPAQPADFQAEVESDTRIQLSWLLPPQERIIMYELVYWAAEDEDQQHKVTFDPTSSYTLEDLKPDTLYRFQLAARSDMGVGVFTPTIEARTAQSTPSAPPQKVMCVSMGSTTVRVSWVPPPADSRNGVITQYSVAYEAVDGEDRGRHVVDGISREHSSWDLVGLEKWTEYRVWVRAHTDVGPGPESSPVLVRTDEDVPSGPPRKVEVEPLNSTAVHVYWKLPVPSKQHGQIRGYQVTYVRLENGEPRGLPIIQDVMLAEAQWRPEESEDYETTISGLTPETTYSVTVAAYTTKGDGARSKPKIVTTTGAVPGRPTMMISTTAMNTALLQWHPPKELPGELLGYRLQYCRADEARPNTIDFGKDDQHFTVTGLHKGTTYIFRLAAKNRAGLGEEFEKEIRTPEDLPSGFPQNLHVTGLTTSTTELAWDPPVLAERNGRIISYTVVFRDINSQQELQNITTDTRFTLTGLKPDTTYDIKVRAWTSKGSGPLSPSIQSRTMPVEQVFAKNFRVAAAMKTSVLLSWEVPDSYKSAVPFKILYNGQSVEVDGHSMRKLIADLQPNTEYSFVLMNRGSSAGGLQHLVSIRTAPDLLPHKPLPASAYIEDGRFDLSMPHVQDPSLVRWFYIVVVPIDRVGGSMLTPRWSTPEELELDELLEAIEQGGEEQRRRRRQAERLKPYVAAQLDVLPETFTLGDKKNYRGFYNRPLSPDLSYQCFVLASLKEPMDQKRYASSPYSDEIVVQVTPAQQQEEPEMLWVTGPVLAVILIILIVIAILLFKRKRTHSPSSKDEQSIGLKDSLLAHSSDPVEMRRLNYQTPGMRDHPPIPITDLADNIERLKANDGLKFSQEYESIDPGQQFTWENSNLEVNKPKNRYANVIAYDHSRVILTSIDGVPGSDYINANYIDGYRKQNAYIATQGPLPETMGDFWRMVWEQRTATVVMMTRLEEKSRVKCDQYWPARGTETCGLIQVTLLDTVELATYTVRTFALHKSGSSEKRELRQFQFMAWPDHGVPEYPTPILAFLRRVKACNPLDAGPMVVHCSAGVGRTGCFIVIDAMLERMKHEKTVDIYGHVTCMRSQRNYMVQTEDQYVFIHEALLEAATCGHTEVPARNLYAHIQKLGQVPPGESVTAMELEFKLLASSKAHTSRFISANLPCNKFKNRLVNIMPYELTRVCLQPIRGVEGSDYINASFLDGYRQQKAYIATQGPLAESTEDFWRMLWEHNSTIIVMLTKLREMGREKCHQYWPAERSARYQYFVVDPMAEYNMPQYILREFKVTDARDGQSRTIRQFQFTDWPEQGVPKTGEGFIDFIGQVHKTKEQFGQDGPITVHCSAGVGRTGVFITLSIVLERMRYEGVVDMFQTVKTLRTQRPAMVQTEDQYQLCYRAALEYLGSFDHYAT

Compound: COc1c(C=O)c2c(c3c1CC(C)(C)C3)C(=O)OC(O)C2 (stereo unspecified)
IC50 [1]: 1530 nM

Compound: COc1ccc2c(c1C=O)CC(O)OC2=O (stereo unspecified)
IC50 [1]: 21800 nM

Compound: COC(=O)c1ccc(OC)c(CO)c1CCO
inhibition [5]: < 5% | Activity [6]: inactive

Compound: COc1ccc2c(c1C=O)CCOC2=O
inhibition [5]: < 5%

Compound: COc1ccc2c(c1C=O)CC(O)OC2 (stereo unspecified)
inhibition [5]: 20% | Activity [9]: Active

Compound: COc1ccc2c(c1)CC(O)OC2=O (stereo unspecified)
inhibition [5]: < 5%

Compound: COC(=O)c1ccc(OC)c(C=O)c1CC=O
inhibition [5]: < 5% | Activity [6]: inactive

Now from value to compound:

IC50 [2]: 2000 nM | IC50 [3]: 116000 nM | IC50 [4]: 280 nM
Compound: O=C(O)COc1c(O)cc(-c2cc(C(F)(F)F)cc(C(F)(F)F)c2)cc1OCc1cccc(C(F)(F)F)c1

inhibition [5]: < 5% | Activity [6]: inactive
Compound: COc1ccc(C(=O)O)c(CCO)c1CO

IC50 [3]: 320000 nM
Compound: O=C(O)COc1c(C(=O)O)sc(-c2ccc(NC(=O)c3cccnc3)cc2)c1Br

IC50 [7]: 680 nM | IC50 [3]: 18200 nM
Compound: CSc1ccnc(C[S+]([O-])c2nc3cc(OC(C)C)ccc3[nH]2)c1 (stereo unspecified)

Ki [7]: 49 nM | Ki [3]: 1300 nM
Compound: CC(=O)NC(Cc1ccc(N(C(=O)C(=O)O)c2ccccc2C(=O)O)c2ccccc12)C(=O)NCCCCCOc1cc2ccccc2cc1C(=O)O (stereo unspecified)

IC50 [8]: 1700 nM
Compound: O=C(O)C(=O)c1ccc(OCc2cc(COc3ccc(C(=O)C(=O)O)cc3)cc(COc3ccc(C(=O)C(=O)O)cc3)c2)cc1
